# This is a sample that favours compounds with a hit; in the whole collection about 0.62% have one here.
# Arbovirus inh: antivirals against arbovirus infection, primary screen, cell-based, full library, 10K replicate subset | arbovirus infection cell-based antiviral screen | inhibition, % at 10 µM | hit rate 0.37% among 200,000 | AID 1251, 2008; in the data active means inhibition above about 30%
# Mdm2 ligase inh: MDM2-luciferase reporter signal enhancers, primary screen, MDM2 E3 ligase inhibitor project, cell-based, luminescence, 1536-well. E3 ubiquitin-protein ligase Mdm2 (Homo sapiens), Q00987. cell-based MDM2 ubiquitination luciferase reporter, 2 h; 0 = plate control, 100 = twice control, blank-subtracted. signal enhancement, % at 5 µM. hit rate 0.11% among 210,000. AID 1230, 2008;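 active means signal enhancement of 30% or more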;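 further: luminescence tracks abundance of the self-degrading MDM2-luciferase fusion protein; higher signal means inhibition of MDM2 E3 ligase activity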
#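 Assay system: mammalian cells stably expressing self-ubiquitinating, self-degrading MDM2 E3–luciferase fusion. Quantity: 2000 cells in each well. Medium: DMEM culture medium. Compound dosing: single-point 5 µM. Timing: cell settling 4 h, compound treatment 2 h, both 37 °C. Technique: luciferase luminescence. Read-out basis: percent signal gain over controls, blank-subtracted. Benchmarks: plate controls and plate blanks.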
# Rad51 HR inh: human RAD51 strand exchange inhibitors, primary screen, biochemical, fluorescence. DNA repair protein RAD51 homolog 1 (Homo sapiens), Q06609. hRad51 DNA strand exchange, fluorescence dequenching. inhibition, % at 10 µM. hit rate 0.085% among 200,000. AID 1385, 2008;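 active means inhibition above 40% at the single screening dose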;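 further: 0% = DMSO control wells and 100% = blanks with heterologous ssDNA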
# Target sequence (Q06609 whole entry, looked up): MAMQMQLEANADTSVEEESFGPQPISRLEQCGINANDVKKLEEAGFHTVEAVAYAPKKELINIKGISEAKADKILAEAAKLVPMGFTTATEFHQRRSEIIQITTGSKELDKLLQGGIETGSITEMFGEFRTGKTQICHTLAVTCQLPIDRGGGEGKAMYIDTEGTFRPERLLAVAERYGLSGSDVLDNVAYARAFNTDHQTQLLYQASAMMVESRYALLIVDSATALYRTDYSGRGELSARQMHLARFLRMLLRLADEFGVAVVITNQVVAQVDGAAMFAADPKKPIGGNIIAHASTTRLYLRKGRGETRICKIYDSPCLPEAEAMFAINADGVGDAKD
#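 Material: human Rad51–ssDNA filaments; Probe or stimulus: labelled 47-mer dsDNA for strand exchange; Doses: single 10 µM dose; Incubation: 37 °C 15-min filament assembly, 30-min compound preincubation, 15-min exchange; Technique: FRET fluorescence dequenching, excitation 485 nm, emission 520 nm; Measure: Fluorescence-based percent inhibition, control- and blank-normalised; Benchmarks: plate control and blank wells.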
# ABCB1 block: ABCB1 efflux pump inhibitors, primary screen, cell-based, multiplex, flow cytometry, ABCG2 counter-screen. CCRF-Adr cells, JC-1 efflux. hit rate 0.067% among 190,000. inhibition, % at 6.6 µM. ATP-dependent translocase ABCB1 (Homo sapiens), P08183; in the data active means inhibition above about 40%;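 further: 0% = vehicle and 100% = reference inhibitor; higher value means more JC-1 retained so stronger ABCB1 efflux block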
# ABCG2 block: ABCG2 efflux pump inhibitors, primary screen, multiplex with ABCB1, IgMXP3 cells, flow cytometry. JC-1 efflux. inhibition, % at 6.6 µM. Broad substrate specificity ATP-binding cassette transporter ABCG2 (Homo sapiens), Q9UNQ0. hit rate 0.1% among 190,000;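 active means inhibition above 80%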;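 further: 0% = DMSO and 100% = nicardipine control wells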
#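 material = IgMXP3 (ABCG2) plus far-red-tagged CCRF-Adr (ABCB1) cells | amount = 3 million cells/mL, equal mix of both lines | also added = JC-1 transporter substrate | dosing = one concentration, 6.6 µM final | schedule = 10 min at 25 °C | measured by = flow cytometric JC-1 green MFI at 530 nm | read-out basis = percent efflux inhibition, scaled nicardipine 100% to DMSO 0%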
# ABCB1 confirm: ABCB1 efflux pump inhibitors, confirmation, cell-based, single point, ABCG2 counter-screen; CCRF-Adr cells, JC-1 efflux, flow cytometry; hit rate 7% among 270; AID 1451, 2008; shares compounds with ABCG2 block; inhibition, % at 6.6 µM;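 active means inhibition of pump activity above 50%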;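 further: 0% = DMSO and 100% = nicardipine full pump inhibition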
# ABCG2 confirm: ABCG2 efflux pump inhibitors, confirmation, single point, IgMXP3 cells, ABCB1 counter-screen paired | shares compounds with ABCG2 block | JC-1 efflux, flow cytometry | inhibition, % at 6.6 µM | hit rate 6% among 270;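 active means inhibition above 50%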;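 further: 0% = DMSO wells and 100% = nicardipine pump inhibitor wells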
# IgMXP3 autofluor: compound autofluorescence in ABCG2-expressing IgMXP3 cells, confirmation, artefact control for ABC transporter inhibitor project, cell-based, 488/530 nm, flow cytometry; shares compounds with ABCG2 block; compound autofluorescence 488/530 nm; active compounds read high; fluorescence at 6.6 µM; hit rate 30% among 270; AID 1480, 2009;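 active means fluorescence in ABCG2-expressing cells above the plate's control-well mean plus 3 SD, cut at about 15 in these data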;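 further: median cell fluorescence with compound minus that of DMSO-treated control cells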
# CCRF-Adr fluor: compound autofluorescence in ABCB1-expressing CCRF-Adr cells, confirmation, artefact control for ABC transporter inhibitor project, cell-based, 488/530 nm, flow cytometry. shares compounds with ABCG2 block. compound autofluorescence 488/530 nm; active compounds read high. fluorescence at 6.6 µM. hit rate 30% among 270. AID 1483, 2009;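 active means fluorescence beyond the plate control mean plus 3 SD, with a fluorescence-to-maximum score over 2, cut at about 25 in these data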
# * hit, by the source's call; i = inactive; . = not tested or not shown; + = active, no number.
SMILES,Arbovirus inh,Mdm2 ligase inh,Rad51 HR inh,ABCB1 block,ABCG2 block,ABCB1 confirm,ABCG2 confirm,IgMXP3 autofluor,CCRF-Adr fluor
Cn1c(C(=O)NCc2cccnc2)cc2sccc21,-5,-4,.,0,1,.,.,.,.
COc1ccc(N2CCN(C(=O)c3ccc(NS(=O)(=O)c4ccccc4)cc3)CC2)cc1,13,-12,-4,1,83*,4,4,63*,24
Cc1nc2scc(-c3cccs3)c2c(=O)o1,0,-8,8,1,4,.,.,.,.
COc1ccc(NC(=O)CCC2CCCCC2)cc1S(=O)(=O)N1CCCCC1,3,-17,-5,2,81*,26,9,8,11
OCC1(CCCc2ccccc2)CCN(C2CCSCC2)CC1,-6,-8,-2,0,1,.,.,.,.
CCNC(=O)c1ccc2c(c1)C1C3CCC(C3)C1C(c1ccccc1)N2 (configuration not stated),-20,5,1,2,12,.,.,.,.
O=c1c(/C=C(\O)c2ccccc2)nc2ccccc2n1-c1ccccc1,-2,-15,-24,45*,44,42,8,3.8,77*
CCc1cccc(CC)c1NC(=O)c1cc(CN2C(=O)c3ccccc3C2=O)ccc1OC,4,-11,-1,57*,96*,32,19,-1.7,0.21
Cc1ccccc1-c1nc2sc3c(c2c(=O)o1)CCC3,9,11,-2,0,6,.,.,.,.
O=C(CSc1nnc(NC(=O)C2CC2)s1)Nc1ccc(F)cc1,11,-4,-3,0,1,.,.,.,.
COc1cc(C(=O)c2c(C)c(CCC#N)n3ccccc23)cc(OC)c1OC,-18,2,7,2,10,.,.,.,.
COc1ccc(CNC(=O)CCC(=O)N2CCN(S(=O)(=O)c3ccc(Cl)cc3)CC2)cc1,0,-5,-3,1,6,.,.,.,.
Cc1n[nH]c(=O)n1-c1ccc(OCc2ccccc2)cc1,0,-15,.,0,1,.,.,.,.
CC(NC(=O)CNC(=O)C(Cc1ccccc1)NC(=O)OCc1ccccc1)C(N)=O (configuration not stated),0,13,0,0,-1,.,.,.,.
COc1ccc(C(=O)Oc2cc3c4c(c2)C(C)=CC(C)(C)N4C(=O)C3=O)cc1OC,-1,-15,1,24,91*,20,29,14,7.4
N#C/C(=C\c1ccc(OC(F)F)cc1)C(=O)N1CCCCC1,.,.,-5,.,.,.,.,.,.
CCOc1ccccc1C(=O)Nc1nnc(COC)s1,3,14,-6,2,25,.,.,.,.
CCN(CC)c1ccc(/C=C(\C#N)C(=O)c2ccc(Br)cc2)cc1,-30,-2,i,181*,+,-11,-222,743*,814*
CN(C)c1ccc(/C=c2\sc3nc(-c4ccccc4)nn3c2=O)cc1,7,-10,.,46*,63,15,15,80*,61*
COc1ccccc1CNC(=O)c1cc2sccc2n1C,14,-16,-6,2,96*,3,16,-0.94,0.51
CNc1nc(CC(C)=O)ns1,10,-8,2,-2,-4,.,.,.,.
